Source: publication PMC2195664 (The Journal of Experimental Medicine, 1999)
Read-outs that look alike come from different tables or passages of the source. Ends that are not written are not given here. * marks the point of attachment. Biotin = O=C1N[C@H]2[C@H](CS[C@H]2CCCCC(=O)*)N1

Experiments:
[1] = system: 3C3 mouse NK T cell hybridoma; experiment: Competition for α-GalCer presentation by plate-bound mCD1 to 3C3 hybridoma; type: cell-based; details: 1 μg/well mCD1 preincubated with 25 ng/well α-GalCer
[2] = system: 3C3 mouse NK T cell hybridoma; experiment: Antigen presentation by plate-bound mCD1 to 3C3 hybridoma, IL-2 release ELISA; type: cell-based; details: 1 μg/well plate-bound mCD1 preincubated with 100 ng lipid
In short: (§1)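 Soluble CD1d–β2m heterodimers came from stably cotransfected Drosophila SC2 cells induced 3 d with 0.7 mM CuSO₄, purified on Ni-NTA then Mono Q. Plates were coated 2 h at 37°C with 1 µg/well protein premixed with lipid in PBS. Controls were protein with DMSO (0.25–1% final) or lipid alone. After five PBS washes, 5 × 10⁴ 3C3 cells/well were added; IL-2 was measured by ELISA after 16 h.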

[3] = Solubility in aqueous solution; type: physicochemical; details: must be dissolved in DMSO-containing solutions
hCD1d [4] = molecular target: T1, hCD1d (Homo sapiens, UniProt P15813); experiment: SPR; type: binding
mCD1 [5] = molecular target: T2, mCD1 (Mus musculus, UniProt P11609); experiment: SPR; type: binding
mCD1-restricted CTLs = details: cited from earlier work
[6] = system: 3C3 mouse NK T cell hybridoma; experiment: Antigen presentation by plate-bound hCD1d to 3C3 hybridoma, IL-2 release ELISA; type: cell-based; details: 1 μg/well plate-bound hCD1d preincubated with 100 ng lipid
In short: as §1

DN3A4-1.2 NK T hybridoma = experiment: Stimulation of 1.2 hybridoma by plates coated with soluble CD1d, IL-2 release; type: cell-based, mouse; details: 50 ng/well α-GalCer
In short: (§2)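 Plates were coated 2 h at 37°C with 1 µg/well soluble mCD1 or hCD1d (insect-cell-derived), either alone or premixed in PBS with 50 ng/well α-GalCer. After five PBS washes, 5 × 10⁴ hybridoma cells/well were added. IL-2 was quantified after 16 h by sandwich ELISA against a recombinant IL-2 standard (detection limit 0.1 U/ml). Representative of five experiments.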

N38-2C12 NK T hybridoma = experiment: Stimulation of 2C12 hybridoma by plates coated with soluble CD1d, IL-2 release; type: cell-based, mouse; details: 50 ng/well α-GalCer
In short: as §2

[7] = system: 3C3 mouse NK T cell hybridoma; type: cell-based; details: mCD1+ A20 cells pulsed with 100 ng/ml lipid; 16 h
[8] = system: Vα14+ mouse NK T cell hybridomas N38-2H4 and DN3A4-1.4; experiment: Recognition of antigen on immobilized mCD1 by Vβ7; type: cell-based; details: data not shown
[9] = system: 3C3 mouse NK T cell hybridoma; experiment: Competition for α-GalCer presentation by plate-bound hCD1d; type: cell-based; details: data not shown
In short: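 Gangliosides dissolved in PBS were added to soluble insect-cell-derived hCD1d before α-GalCer. The mixture was coated onto plates 2 h at 37°C and washed five times in PBS. 3C3 hybridoma cells (5 × 10⁴/well) were cultured 16 h, and IL-2 was measured by ELISA.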

hCD1d [10] = molecular target: T1, hCD1d; type: binding; details: competitor preincubated with protein in solution
mCD1 [11] = molecular target: T2, mCD1; type: binding; details: competitor preincubated with protein in solution
mCD1 [12] = molecular target: T2, mCD1; experiment: SPR competition: mCD1 binding to biotin-P99 chip; details: mCD1 1.8–2 μM
NK T cells = details: cited from earlier work
[13] = molecular target: T3, soluble mCD1–mβ2m heterodimer (mouse, UniProt P11609 22-305; P01887 21-119); experiment: SPR
T3 sequence (looked up) 1: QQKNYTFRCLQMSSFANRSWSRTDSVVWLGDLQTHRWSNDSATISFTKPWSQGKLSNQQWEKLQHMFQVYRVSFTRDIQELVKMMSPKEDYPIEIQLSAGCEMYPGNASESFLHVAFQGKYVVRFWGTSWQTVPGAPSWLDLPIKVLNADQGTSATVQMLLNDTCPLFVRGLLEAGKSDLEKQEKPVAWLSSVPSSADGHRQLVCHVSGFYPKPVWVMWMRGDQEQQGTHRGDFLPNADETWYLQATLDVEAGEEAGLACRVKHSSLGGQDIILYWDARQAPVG
T3 sequence (looked up) 2: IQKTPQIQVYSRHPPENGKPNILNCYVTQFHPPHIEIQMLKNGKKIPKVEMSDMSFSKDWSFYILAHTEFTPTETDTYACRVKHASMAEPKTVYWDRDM

## CC(=O)N[C@H]1[C@H](O[C@H]2[C@@H](O)[C@@H](CO)O[C@@H](O[C@@H]([C@H](O)[C@@H](O)C=O)[C@H](O)CO)[C@@H]2O)O[C@H](CO[C@]2(C(=O)O)C[C@H](O)[C@@H](NC(C)=O)[C@H]([C@H](O)[C@H](O)CO)O2)[C@@H](O)[C@@H]1O[C@@H]1O[C@H](CO)[C@H](O)[C@H](O[C@]2(C(=O)O)C[C@H](O)[C@@H](NC(C)=O)[C@H]([C@H](O)[C@H](O)CO)O2)[C@H]1O [disialyllacto-N-tetraose, α-Neu5Ac-[2→3]-β-Gal-[1→3]-(α-Neu5Ac-[2→6])-β-GlcNac-[1→3]-β-Gal-[1→4]-Glc]
[1]
  inhibition of α-GalCer presentation: did not inhibit
[1]; listed as control hexasaccharide
  inhibition of α-GalCer presentation: has no effect

## CCCCCCCCCCCCCCCCCCCCCCCCCC(=O)N[C@@H](CO[C@H]1O[C@H](CO)[C@H](O)[C@H](O)[C@H]1O)[C@H](O)[C@H](O)CCCCCCCCCCCCCC [α-GalCer, α-galactosyl ceramide]
[2]
  presentation to 3C3 hybridoma (IL-2 release): could both present
[3]
  solubility: much less soluble than the gangliosides
hCD1d [4]; read-out: k off (fast)
  koff: 0.08 s⁻¹
hCD1d [4]; read-out: k off (slow)
  koff: 0.004 s⁻¹
mCD1 [5]; read-out: k off (fast)
  koff: 0.1 s⁻¹
mCD1 [5]; read-out: k off (slow)
  koff: 0.004 s⁻¹
mCD1-restricted CTLs
  effect on ovalbumin peptide recognition: did not affect
[6]
  presentation to 3C3 hybridoma (IL-2 release): could both present
DN3A4-1.2 NK T hybridoma
  effect on response to plate-bound CD1d: can be enhanced
N38-2C12 NK T hybridoma
  effect on response to plate-bound CD1d: can be enhanced
[7]
  presentation to 3C3 hybridoma (IL-2 release): can present
[8]
  recognition when presented by immobilized mCD1: could recognize

## GD1a
[9]
  inhibition of α-GalCer presentation: could inhibit
hCD1d [10]
  inhibition of hCD1d binding to biotin–α-GalCer or biotin–β-GalCer chip: could inhibit
mCD1 [11]
  inhibition of mCD1 binding to biotin–α-GalCer or biotin–β-GalCer chip: could inhibit
[1]
  inhibition of α-GalCer presentation: could inhibit

## YEHDFHHIREWGNHWKNCLAVM [P99]
mCD1 [12]
  inhibition of mCD1 binding to immobilized biotin-P99: inhibited by increasing concentrations
NK T cells
  prevention of α-GalCer recognition by NK T cells: neither P99 nor an ovalbumin peptide could prevent
mCD1 [11]
  inhibition of mCD1 binding to biotin–α-GalCer or biotin–β-GalCer chip: does not affect

B1: NH2 terminus biotinylated P99 peptide (peptide)
peptide: Biotin-YEHDFHHIREWGNHWKNCLAVM
[13]
  koff: 0.005 to 0.008 s⁻¹
